Measured values as given in ChEMBL document CHEMBL1155058, “N-Arylmethyl substituted iminoribitol derivatives as inhibitors of a purine specific nucleoside hydrolase” (Bioorg Med Chem, 2008).

Experiment: Inhibition of Trypanosoma vivax IAG-NH expressed in Escherichia coli WK6 cells
How it was run: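 Recombinant N-terminal His6-tagged enzyme, purified by Ni-NTA affinity and Superdex-200 gel filtration, concentration per monomer from ε280 47752 M-1cm-1. […] Initial rates fitted to competitive inhibition equation.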

| Structure (SMILES) | Ki |
| --- | --- |
| OC[C@@H]1[C@@H](O)[C@@H](O)CN1Cc1ccccc1 | 59000 nM |
| OC[C@@H]1[C@@H](O)[C@@H](O)CN1Cc1nccc2ccccc12 | 750 nM |
| OC[C@@H]1[C@@H](O)[C@@H](O)CN1Cc1ccc(-n2cccn2)cc1 | 1200 nM |
| OC[C@@H]1[C@@H](O)[C@@H](O)CN1Cc1cnc2ccccc2c1 | 20000 nM |
| Cc1nn(-c2ccccc2)nc1CN1C[C@H](O)[C@H](O)[C@H]1CO | 63 nM |
| OC[C@@H]1[C@@H](O)[C@@H](O)CN1Cc1ccc2cccc(O)c2n1 | 1000 nM |
| Cc1nc(-c2ccccc2)ncc1CN1C[C@H](O)[C@H](O)[C@H]1CO | 43000 nM |
| OC[C@@H]1[C@@H](O)[C@@H](O)CN1Cc1cccc(-n2cccc2)c1 | 3400 nM |
| O=[N+]([O-])c1cccc(CN2C[C@H](O)[C@H](O)[C@H]2CO)c1 | 23000 nM |
| O=[N+]([O-])c1ccc(CN2C[C@H](O)[C@H](O)[C@H]2CO)cc1 | 7500 nM |
| Nc1ncnc2c(CN3C[C@H](O)[C@H](O)[C@H]3CO)c[nH]c12 | 4.1 nM |
| Cn1nnc2cc(CN3C[C@H](O)[C@H](O)[C@H]3CO)ccc21 | 720 nM |
| Nc1ncccc1CN1C[C@H](O)[C@H](O)[C@H]1CO | 120000 nM |
| OC[C@@H]1[C@@H](O)[C@@H](O)CN1Cc1ccc(-n2cncn2)cc1 | 1200 nM |
| COc1ccc(CN2C[C@H](O)[C@H](O)[C@H]2CO)cn1 | 32000 nM |
| OC[C@@H]1[C@@H](O)[C@@H](O)CN1Cc1c[nH]c2ccccc12 | 12000 nM |
| OC[C@@H]1[C@@H](O)[C@@H](O)CN1Cc1ccc(-n2cccc2)cc1 | 1000 nM |
| OC[C@@H]1[C@@H](O)[C@@H](O)CN1Cc1ccc(I)cc1 | 4300 nM |
| COc1cccc2c(CN3C[C@H](O)[C@H](O)[C@H]3CO)c[nH]c12 | 2300 nM |
| Cn1c(CN2C[C@H](O)[C@H](O)[C@H]2CO)nc2ccccc21 | 2100 nM |
| OC[C@@H]1[C@@H](O)[C@@H](O)CN1Cc1ccncc1 | 20000 nM |
| OC[C@@H]1[C@@H](O)[C@@H](O)CN1Cc1ccc2cccnc2c1 | 720 nM |
| OC[C@@H]1[C@@H](O)[C@@H](O)CN1Cc1ccc2ccccc2c1 | 2000 nM |
| N#Cc1ccc(CN2C[C@H](O)[C@H](O)[C@H]2CO)cc1 | 26000 nM |
| OC[C@@H]1[C@@H](O)[C@@H](O)CN1Cc1ccc2ccccc2n1 | 180 nM |
| OC[C@@H]1[C@@H](O)[C@@H](O)CN1Cc1cccc2cccnc12 | 10.8 nM |
| OC[C@@H]1[C@@H](O)[C@@H](O)CN1Cc1ccnc2ccccc12 | 29000 nM |
| N#Cc1cccc(CN2C[C@H](O)[C@H](O)[C@H]2CO)c1 | 3800 nM |
| OC[C@@H]1[C@@H](O)[C@@H](O)CN1Cc1c[nH]c2c(O)ncnc12 | 4.4 nM |
